{"source": "ChEMBL document CHEMBL4028810", "about": "“Synthesis and biological evaluation of novel chalcone derivatives as a new class of microtubule destabilizing agents” (Eur J Med Chem, 2017)", "key": {"NCI-H460 [1]": {"tested_on": "NCI-H460", "assay": "Cytotoxicity against human NCI-H460 cells after 48 hrs by MTT assay", "assay_type": "functional, cell-based", "conditions": "NCI-H460, 48 h", "in_short": "(§1)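 Log-phase cells were seeded at about 1 × 10⁵ cells/mL in 96-well plates and allowed to settle 12 h at 37 °C in 5% CO₂. Compounds were added at five concentrations for 48 h. Absorbance was read at dual wavelength 570/630 nm. Survival was expressed as a percentage of control, and IC50 was calculated by the Bliss method (n = 5). Each test was run in triplicate.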"}, "MGC-803": {"tested_on": "MGC-803", "assay": "Cytotoxicity against human MGC803 cells after 48 hrs by MTT assay", "assay_type": "functional, cell-based", "conditions": "MGC-803, 48 h", "in_short": "as §1"}, "SK-OV-3": {"tested_on": "SK-OV-3", "assay": "Cytotoxicity against human SKOV3 cells after 48 hrs by MTT assay", "assay_type": "functional, cell-based", "conditions": "SK-OV-3, 48 h", "in_short": "as §1"}, "L02": {"tested_on": "L02", "assay": "Cytotoxicity against human HL7702 cells after 48 hrs by MTT assay", "assay_type": "cell-based", "conditions": "L02, 48 h", "in_short": "as §1"}, "[2]": {"assay": "Resistant factor, ratio of IC50 for human A549/TR cells to IC50 for human A549 cells", "assay_type": "functional", "in_short": "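The resistance index is IC50 on the paclitaxel-resistant line divided by IC50 on the parental sensitive line (A549 or HeLa). Both IC50 values come from the 48 h, five-concentration growth assay with 570/630 nm absorbance read-out and Bliss-method calculation.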"}, "[3]": {"assay": "Cytotoxicity against human HeLa/TR cells after 48 hrs by MTT assay", "assay_type": "functional, cell-based", "in_short": "as §1"}, "Sus scrofa": {"species_on_record": "Sus scrofa", "assay": "Inhibition of porcine brain tubulin polymerization at 15 uM measured at 1 min interval for 40 mins by spectrophotometric method", "in_short": "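Purified brain tubulin, final 3.0 mg/mL, was added to start the reaction in 80 mM PIPES pH 6.9, 2.0 mM MgCl₂, 0.5 mM EGTA, 1 mM GTP and 10.2% glycerol, with the other components prewarmed to 37 °C. Compounds were tested at 10 or 15 µM. Polymerization at 37 °C was followed as absorbance at 340 nm over 40 min.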"}, "NCI-H460 [4]": {"tested_on": "NCI-H460", "assay": "Induction of apoptosis in human NCI-H460 cells assessed as live cells at 5 uM after 24 hrs by Annexin V-FITC/propidium iodide staining based flow cytometric method (reference value: 95.8%)", "assay_type": "functional"}, "NCI-H460 [5]": {"tested_on": "NCI-H460", "assay": "Induction of apoptosis in human NCI-H460 cells assessed as early apoptotic cells at 5 uM after 24 hrs by Annexin V-FITC/propidium iodide staining based flow cytometric method (reference value: 1.55%)", "assay_type": "functional"}, "NCI-H460 [6]": {"tested_on": "NCI-H460", "assay": "Induction of apoptosis in human NCI-H460 cells assessed as necrotic cells at 5 uM after 24 hrs by Annexin V-FITC/propidium iodide staining based flow cytometric method (reference value: 1.84%)", "assay_type": "functional"}, "NCI-H460 [7]": {"tested_on": "NCI-H460", "assay": "Induction of apoptosis in human NCI-H460 cells assessed as live cells at 10 uM after 24 hrs by Annexin V-FITC/propidium iodide staining based flow cytometric method (reference value: 95.8%)", "assay_type": "functional"}, "NCI-H460 [8]": {"tested_on": "NCI-H460", "assay": "Induction of apoptosis in human NCI-H460 cells assessed as early apoptotic cells at 10 uM after 24 hrs by Annexin V-FITC/propidium iodide staining based flow cytometric method (reference value: 1.55%)", "assay_type": "functional"}, "NCI-H460 [9]": {"tested_on": "NCI-H460", "assay": "Induction of apoptosis in human NCI-H460 cells assessed as late apoptotic cells at 10 uM after 24 hrs by Annexin V-FITC/propidium iodide staining based flow cytometric method (reference value: 0.839%)", "assay_type": "functional"}, "NCI-H460 [10]": {"tested_on": "NCI-H460", "assay": "Induction of apoptosis in human NCI-H460 cells after 24 hrs by Annexin V-FITC/propidium iodide staining based flow cytometric method", "assay_type": "functional, cell-based"}, "NCI-H460 [11]": {"tested_on": "NCI-H460", "assay": "Induction of apoptosis in human NCI-H460 cells assessed as appearance of hyper-condensed nuclei after 24 hrs by Hoechst 33258 staining based fluorescence assay", "assay_type": "functional, cell-based", "in_short": "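NCI-H460 cells were treated 24 h at 5 or 10 µM, with untreated cells as control. Nuclei were stained with Hoechst 33258 and inspected by fluorescence for chromatin condensation.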"}, "NCI-H460 [12]": {"tested_on": "NCI-H460", "assay": "Cell cycle arrest in human NCI-H460 cells assessed as accumulation at G1-phase at 5 uM after 48 hrs by propidium iodide staining based flow cytometric method (reference value: 75.84%)", "assay_type": "functional"}, "NCI-H460 [13]": {"tested_on": "NCI-H460", "assay": "Cell cycle arrest in human NCI-H460 cells assessed as accumulation at S-phase at 5 uM after 48 hrs by propidium iodide staining based flow cytometric method (reference value: 21.79%)", "assay_type": "functional"}, "NCI-H460 [14]": {"tested_on": "NCI-H460", "assay": "Cell cycle arrest in human NCI-H460 cells assessed as accumulation at G1-phase at 10 uM after 48 hrs by propidium iodide staining based flow cytometric method (reference value: 75.84%)", "assay_type": "functional"}, "NCI-H460 [15]": {"tested_on": "NCI-H460", "assay": "Cell cycle arrest in human NCI-H460 cells assessed as accumulation at S-phase at 10 uM after 48 hrs by propidium iodide staining based flow cytometric method (reference value: 21.79%)", "assay_type": "functional"}, "NCI-H460 [16]": {"tested_on": "NCI-H460", "assay": "Cell cycle arrest in human NCI-H460 cells assessed as increase in accumulation at G2-phase after 48 hrs by propidium iodide staining based flow cytometric method", "assay_type": "functional"}, "NCI-H460 [17]": {"tested_on": "NCI-H460", "assay": "Disruption of mitochondrial membrane potential in human NCI-H460 cells assessed as collapse of mitochondrial membrane potential at 5 uM after 24 hrs by JC-1 staining based flow cytometric method (reference value: 1.98%)", "assay_type": "functional", "in_short": "(§2)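 NCI-H460 cells were treated 24 h at 5 or 10 µM, with untreated cells as control. The medium was replaced, and the JC-1 probe was added 20 min later. Cells were then pelleted at 2000 rpm, washed twice in ice-cold PBS and analysed by flow cytometry with excitation at 488 nm and emission at 530 and 590 nm.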"}, "NCI-H460 [18]": {"tested_on": "NCI-H460", "assay": "Disruption of mitochondrial membrane potential in human NCI-H460 cells assessed as intact mitochondrial membrane potential at 5 uM after 24 hrs by JC-1 staining based flow cytometric method (reference value: 11.9%)", "assay_type": "functional", "in_short": "as §2"}, "NCI-H460 [19]": {"tested_on": "NCI-H460", "assay": "Disruption of mitochondrial membrane potential in human NCI-H460 cells assessed as intact mitochondrial membrane potential at 10 uM after 24 hrs by JC-1 staining based flow cytometric method (reference value: 11.9%)", "assay_type": "functional", "in_short": "as §2"}, "NCI-H460 [20]": {"tested_on": "NCI-H460", "assay": "Disruption of mitochondrial membrane potential in human NCI-H460 cells after 24 hrs by JC-1 staining based flow cytometric method", "assay_type": "functional, cell-based", "in_short": "as §2"}, "NCI-H460 [21]": {"tested_on": "NCI-H460", "assay": "Induction of apoptosis in human NCI-H460 cells assessed as increase in cytochrome c release from mitochondria to cytosol after 48 hrs by Western blot method", "assay_type": "functional, cell-based", "in_short": "(§3)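 NCI-H460 cells were treated 48 h at various concentrations. Cells were washed in ice-cold PBS and lysed on ice for 20 min, and lysates were spun at 20000 g and 4 °C for 5 min. Protein was quantified by BCA, and equal amounts were run on 12% SDS-PAGE and transferred to PVDF. Membranes were blocked in 5% milk/TBST, probed overnight at 4 °C with primary antibodies (β-actin as reference), then with peroxidase secondary for 2 h. Bands were detected by chemiluminescence.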"}, "NCI-H460 [22]": {"tested_on": "NCI-H460", "assay": "Induction of apoptosis in human NCI-H460 cells assessed as increase in cleaved caspase-9 expression at 5 to 10 uM after 48 hrs by Western blot method", "assay_type": "functional, cell-based", "in_short": "as §3"}, "NCI-H460 [23]": {"tested_on": "NCI-H460", "assay": "Induction of apoptosis in human NCI-H460 cells assessed as increase in cleaved caspase-3 expression at 5 to 10 uM after 48 hrs by Western blot method", "assay_type": "functional, cell-based", "in_short": "as §3"}, "NCI-H460 [24]": {"tested_on": "NCI-H460", "assay": "Induction of apoptosis in human NCI-H460 cells assessed as upregulation of Bax expression after 48 hrs by Western blot method", "assay_type": "functional, cell-based", "in_short": "as §3"}, "NCI-H460 [25]": {"tested_on": "NCI-H460", "assay": "Induction of apoptosis in human NCI-H460 cells assessed as down regulation of Bcl2 expression after 48 hrs by Western blot method", "assay_type": "functional, cell-based", "in_short": "as §3"}}, "note": "Active and inactive are the calls of the source. No cut-off for these calls is given here."}
{"smiles": "COc1ccc(/C=C/C(=O)c2cc(OC)c(OC)c(OC)c2)cc1OCC(=O)Nc1ccccc1Cl", "values": [{"measurement": "IC50", "setting": "NCI-H460 [1]", "result": 3.75, "unit": "µM"}, {"measurement": "IC50", "setting": "MGC-803", "result": 8.42, "unit": "µM"}, {"measurement": "IC50", "setting": "SK-OV-3", "result": 6.28, "unit": "µM"}, {"measurement": "IC50", "setting": "L02", "result": "> 50", "unit": "µM"}, {"measurement": "Ratio IC50", "setting": "[2]", "result": 1.2}, {"measurement": "IC50", "setting": "[3]", "result": 5.95, "unit": "µM"}, {"measurement": "inhibition", "setting": "Sus scrofa", "result": "Active"}, {"measurement": "Activity", "setting": "NCI-H460 [4]", "result": 83.6, "unit": "%"}, {"measurement": "Activity", "setting": "NCI-H460 [5]", "result": 11.9, "unit": "%"}, {"measurement": "Activity", "setting": "NCI-H460 [6]", "result": 1.1, "unit": "%"}, {"measurement": "Activity", "setting": "NCI-H460 [7]", "result": 22.7, "unit": "%"}, {"measurement": "Activity", "setting": "NCI-H460 [8]", "result": 23.7, "unit": "%"}, {"measurement": "Activity", "setting": "NCI-H460 [9]", "result": 42.7, "unit": "%"}, {"measurement": "Activity", "setting": "NCI-H460 [10]", "result": "Dose-dependent effect"}, {"measurement": "Activity", "setting": "NCI-H460 [11]", "result": "Dose-dependent effect"}, {"measurement": "Activity", "setting": "NCI-H460 [12]", "result": 59.12, "unit": "%"}, {"measurement": "Activity", "setting": "NCI-H460 [13]", "result": 29, "unit": "%"}, {"measurement": "Activity", "setting": "NCI-H460 [14]", "result": 1.95, "unit": "%"}, {"measurement": "Activity", "setting": "NCI-H460 [15]", "result": 20.81, "unit": "%"}, {"measurement": "Activity", "setting": "NCI-H460 [16]", "result": "Dose-dependent effect"}, {"measurement": "Activity", "setting": "NCI-H460 [17]", "result": 3.13, "unit": "%"}, {"measurement": "Activity", "setting": "NCI-H460 [18]", "result": 16.9, "unit": "%"}, {"measurement": "Activity", "setting": "NCI-H460 [19]", "result": 26.2, "unit": "%"}, {"measurement": "Activity", "setting": "NCI-H460 [20]", "result": "Dose-dependent effect"}, {"measurement": "Activity", "setting": "NCI-H460 [21]", "result": "Dose-dependent effect"}, {"measurement": "Activity", "setting": "NCI-H460 [22]", "result": "Active"}, {"measurement": "Activity", "setting": "NCI-H460 [23]", "result": "Active"}, {"measurement": "Activity", "setting": "NCI-H460 [24]", "result": "Dose-dependent effect"}, {"measurement": "Activity", "setting": "NCI-H460 [25]", "result": "Dose-dependent effect"}]}
